Reference: ChEMBL document CHEMBL5038582, “Adamantyl Isothiocyanates as Mutant p53 Rescuing Agents and Their Structure-Activity Relationships” (J Med Chem, 2021)
Calls of active or inactive are those of the source. No cut-off for these calls is given here.

Legend:
MCF7 [1] = experiment: Cell cycle arrest in human MCF7 cells expressing wild type p53 assessed as accumulation of cells at G2/M phase at 6 uM measured after 24 hrs by PI staining based flow cytometry (reference value: 21.3%); type: functional
MDA-MB-468 [2] = experiment: Induction of apoptosis in human MDA-MB-468 cells expressing p53 R273H mutant assessed as decrease in level of uncleaved PARP1 level at 6 to 12 uM measured after 24 hrs by western blotting analysis; type: functional, cell-based; details: dose 6-12 µM
Summary of the method: (§1)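 Cells treated with DMSO or compound at 6 or 12 µM for 24 h, then lysed in Tris-Cl pH 8.0/NaCl/glycerol/NP-40/EDTA buffer with protease inhibitors. 100 µg lysate resolved on 4-12% SDS-PAGE and blotted to PVDF. Probed with anti-PARP or anti-caspase 3, then HRP secondary and ECL. GAPDH reprobe as control.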

[3] = molecular target: Cellular tumor antigen p53 (Homo sapiens) (UniProt P04637); experiment: Activation of p53 in human MCF7 cells assessed as increase in NOXA mRNA expression at 6 uM incubated for 4 hrs by qRT-PCR analysis; type: cell-based; details: filed as activator
Summary of the method: (§2)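 Cells treated with DMSO or 6 µM test compound for 4 h. RNA extracted, cDNA synthesised, transcript measured by TaqMan qRT-PCR and normalised to GAPDH. Averages from triplicates of repeated experiments, with standard deviation.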

MDA-MB-436 = experiment: Antiproliferative activity against human p53-null MDA-MB-436 cells assessed as inhibition of cell growth at 10 to 50 uM measured after 24 to 72 hrs by WST-1 assay; type: functional, cell-based; details: dose 10-50 µM, time 24-72 hrs
Summary of the method: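 WST-1 proliferation assay. Compound diluted in DMSO so that 10 μl of stock in 1 ml of cells (40,000 cells/ml) gives the test concentration at 1% DMSO. Cells plated at 4,000/well in duplicate and incubated at 37 °C for 24 h or 72 h. Result given as % of the 1% DMSO control.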

MCF7 [4] = experiment: Upregulation of p53 mRNA expression in human MCF7 cells at 6 uM measured after 4 hrs by qRT-PCR analysis; type: functional, cell-based; summary of the method: as §2
MDA-MB-231 [5] = experiment: Induction of apoptosis in human MDA-MB-231 cells expressing p53 R280K mutant assessed fold increase in number of Annexin-V stained cells at 6 to 12 uM incubated for 24 hrs by AnnexinV-FITC and PI staining based flow cytometry relative to control; type: functional; details: dose 6-12 µM
Summary of the method: (§3)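 24 h treatment, DMSO control. Cells scraped, washed in PBS, then given fluorochrome-conjugated Annexin V for 15 min at RT in the dark, followed by PI (0.1 µg/ml) in binding buffer. Read by flow cytometry on LSRFortessa. Annexin V-positive cells expressed relative to the DMSO control.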

MDA-MB-231 [6] = experiment: Antiproliferative activity against human MDA-MB-231 cells expressing p53 R280K mutant assessed as inhibition of cell growth incubated for 24 hrs by WST-1 assay; type: functional, cell-based; details: MDA-MB-231, 24 h
Summary of the method: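 WST-1 proliferation assay. Compound diluted in DMSO and added to cells at 1% DMSO final. 4,000 cells/well in duplicate; DMSO-only wells as control, cell-free medium wells for background.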

MDA-MB-231 [7] = experiment: Effect on p53 R280K mutant mRNA expression in human MDA-MB-231 cells at 6 uM measured after 4 hrs by qRT-PCR analysis; type: functional, cell-based; summary of the method: as §2
MCF7 [8] = experiment: Induction of apoptosis in human MCF7 cells expressing wild type p53 assessed as increase in cleaved PARP1 level at 6 to 12 uM measured after 24 hrs by western blotting analysis; type: functional, cell-based; details: dose 6-12 µM; summary of the method: as §1
[9] = system: Cellular tumor antigen p53 (Homo sapiens), P04637 [R273H]; experiment: Reactivation of transactivation function to p53 R273H mutant in human MDA-MB-468 cells assessed as increase in p21 mRNA expression at 6 uM incubated for 4 hrs by qRT-PCR analysis; type: cell-based; details: filed as activator; summary of the method: as §2
MDA-MB-231 [10] = experiment: Cell cycle arrest in human MDA-MB-231 cells expressing p53 R280K mutant assessed as accumulation of cells at G1 phase at 6 uM measured after 24 hrs by PI staining based flow cytometry (reference value: 42.9%)
[11] = system: Cellular tumor antigen p53 (Homo sapiens), P04637 [R280K]; experiment: Reactivation of transactivation function to p53 R280K mutant in human MDA-MB-231 cells assessed as ATM activation by measuring increase in phosphorylation of ATM at serine 1981 residue at 6 uM measured after 24 hrs by immunoblot analysis; type: cell-based; details: filed as activator
Summary of the method: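 DMSO or 6 µM for 24 h. 250 µg of lysate run on 4-12% SDS-PAGE, blot probed with anti-pATM Ser1981 (1:500), then anti-mouse HRP secondary with ECL detection. GAPDH reprobe as control. Triplicate experiments.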

MCF7 [12] = experiment: Upregulation of p53 expression in human MCF7 cells at 6 to 12 uM measured after 24 hrs by immunoblot analysis; type: functional, cell-based; details: dose 6-12 µM
Summary of the method: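 Cells treated with DMSO or compound at 6 or 12 µM for 24 h and lysed. 50 µg MCF-7 lysate resolved by SDS-PAGE and probed with p53 DO-1 antibody. Reprobed with anti-GAPDH as loading control. Run in triplicate.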

MDA-MB-231 [13] = experiment: Induction of apoptosis in human MDA-MB-231 cells expressing p53 R280K mutant assessed as decrease in level of uncleaved PARP1 level at 6 to 12 uM measured after 24 hrs by western blotting analysis; type: functional, cell-based; details: dose 6-12 µM; summary of the method: as §1
MDA-MB-468 [14] = experiment: Effect on p53 R273H mutant mRNA expression in human MDA-MB-468 cells at 6 uM measured after 4 hrs by qRT-PCR analysis; type: functional, cell-based; summary of the method: as §2
MDA-MB-468 [15] = experiment: Cell cycle arrest in human MDA-MB-468 cells expressing p53 R273H mutant assessed as accumulation of cells at G1 phase at 6 uM measured after 24 hrs by PI staining based flow cytometry (reference value: 30.6%); type: functional
MDA-MB-231 [16] = experiment: Induction of apoptosis in human MDA-MB-231 cells expressing p53 R280K mutant assessed increase in number of Annexin-V stained cells at 6 to 12 uM incubated for 24 hrs by AnnexinV-FITC and PI staining based flow cytometry; type: functional, cell-based; details: dose 6-12 µM; summary of the method: as §3
MDA-MB-468 [17] = experiment: Induction of apoptosis in human MDA-MB-468 cells expressing p53 R273H mutant assessed increase in number of Annexin-V stained cells at 6 to 12 uM incubated for 24 hrs by AnnexinV-FITC and PI staining based flow cytometry; type: functional, cell-based; details: dose 6-12 µM; summary of the method: as §3
[18] = Octanol-water partition coefficient, logP of the compound by HPLC-MS analysis; type: physicochemical; details: 18 h
Summary of the method: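 Compound (10 µL of 10 mM DMSO stock) added to 0.5 mL octanol plus 0.5 mL sodium phosphate buffer pH 7.4. Stirred 18 h, centrifuged 2 h at 3600 rpm. Concentration in each phase measured by LC-MS on a C18 column.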

| Structure (SMILES) | Activity (MCF7 [1]) [%] | Activity (MDA-MB-468 [2]) | Activity [3] | Activity (MDA-MB-436) | Activity (MCF7 [4]) | fold change (FC) (MDA-MB-231 [5]) | IC50 (MDA-MB-231 [6]) [µM] | Activity (MDA-MB-231 [7]) | Activity (MCF7 [8]) | Activity [9] | Activity (MDA-MB-231 [10]) [%] | Activity [11] | Activity (MCF7 [12]) | Activity (MDA-MB-231 [13]) | Activity (MDA-MB-468 [14]) | Activity (MDA-MB-468 [15]) [%] | Activity (MDA-MB-231 [16]) | Activity (MDA-MB-468 [17]) | logP [18] |
| --- | --- | --- | --- | --- | --- | --- | --- | --- | --- | --- | --- | --- | --- | --- | --- | --- | --- | --- | --- |
| S=C=NCCCC12CC3CC(CC(C3)C1)C2 | 24.3 | Active | Active | inactive | Active | 2 | 12 | inactive | inactive | Active | 48.2 | Active | inactive | Active | inactive | 53.2 | – | – | – |
| [Se]=C=NCCC12CC3CC(CC(C3)C1)C2 | – | Active | Active | – | Active | – | 6 | inactive | inactive | Active | – | – | Active | Active | inactive | – | Active | Active | 4.05 |
